For this assay, the target named is Metabotropic glutamate receptor 1 (Homo sapiens) (UniProt Q13255). Nature of the assay: Allosteric modulation of human mGlu1 receptor assessed as change in glutamate-induced calcium mobilization at 10 uM preincubated for 2.5 mins followed by glutamate addition by Fluo-4-AM dye based fluorescence assay. The assay is classed as functional. The method in brief: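 Human mGlu1 and rat mGlu5 tested by calcium mobilization with a double addition. 10 μM compound was added, then 2.5 min later a full glutamate concentration range. A left shift of more than 2-fold was scored as potentiation. A right shift of more than 2-fold, or a depression of the maximum response by at least 75%, was scored as antagonism.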

Molecules are shown by their SMILES. Calls of active or inactive are those of the source. No cut-off for these calls is given here.

Chain of Metabotropic glutamate receptor 1 (Homo sapiens) (Q13255 19-1194 limits assumed): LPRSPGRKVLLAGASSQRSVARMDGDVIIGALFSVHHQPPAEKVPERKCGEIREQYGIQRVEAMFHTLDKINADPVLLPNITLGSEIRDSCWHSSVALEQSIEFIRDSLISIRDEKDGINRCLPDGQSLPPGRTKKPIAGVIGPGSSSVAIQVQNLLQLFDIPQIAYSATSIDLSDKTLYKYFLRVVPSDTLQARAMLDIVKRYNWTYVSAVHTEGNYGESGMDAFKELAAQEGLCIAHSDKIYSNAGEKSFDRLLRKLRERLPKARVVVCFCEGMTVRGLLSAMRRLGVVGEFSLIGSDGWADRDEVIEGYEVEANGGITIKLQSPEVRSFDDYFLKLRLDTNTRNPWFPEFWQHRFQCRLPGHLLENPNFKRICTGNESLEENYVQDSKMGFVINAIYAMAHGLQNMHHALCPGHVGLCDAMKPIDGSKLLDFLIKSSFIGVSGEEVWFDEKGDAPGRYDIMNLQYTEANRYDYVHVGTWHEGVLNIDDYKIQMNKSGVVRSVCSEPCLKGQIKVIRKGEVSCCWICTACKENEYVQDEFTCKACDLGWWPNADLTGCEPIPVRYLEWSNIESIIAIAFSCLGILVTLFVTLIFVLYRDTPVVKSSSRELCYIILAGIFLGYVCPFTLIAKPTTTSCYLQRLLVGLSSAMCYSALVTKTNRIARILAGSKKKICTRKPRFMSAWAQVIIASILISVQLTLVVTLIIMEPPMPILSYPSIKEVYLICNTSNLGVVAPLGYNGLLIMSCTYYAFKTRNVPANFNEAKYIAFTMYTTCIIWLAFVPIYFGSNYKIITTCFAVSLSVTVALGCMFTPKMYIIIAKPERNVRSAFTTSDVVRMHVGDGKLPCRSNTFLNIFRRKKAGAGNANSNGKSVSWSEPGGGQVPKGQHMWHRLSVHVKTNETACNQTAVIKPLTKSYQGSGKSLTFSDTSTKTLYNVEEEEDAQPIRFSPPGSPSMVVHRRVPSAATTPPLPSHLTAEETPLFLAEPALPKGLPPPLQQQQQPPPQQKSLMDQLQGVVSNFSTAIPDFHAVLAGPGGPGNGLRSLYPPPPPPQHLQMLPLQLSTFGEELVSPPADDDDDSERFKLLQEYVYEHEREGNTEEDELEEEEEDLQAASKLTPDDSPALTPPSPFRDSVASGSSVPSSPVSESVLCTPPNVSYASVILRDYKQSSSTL

As to `O=C(NC1CC(F)(F)C1)c1nsc2cc(Nc3n[nH]c4cccnc34)ccc12`, the outcome was inactive.
